Source: PubChem (The Scripps Research Institute Molecular Screening Center)
Rows were chosen to be rich in hits. Some 2.3% of all compounds tested hit in one or more screens of this group.
PRMT1 FP inh = PRMT1 methyltransferase inhibitors, primary screen, biochemical, fluorescence polarization; Protein arginine N-methyltransferase 1 (Homo sapiens), Q99873; recombinant PRMT1, activity-based probe fluorescence polarization; inhibition, % at 2.79 µM; 1.3% of 370,000 active;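 active = inhibition above about 21% made by adding two undisclosed values, limit read from the data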
PAD4 inh = human PAD4 inhibitors, primary screen, biochemical, fluorescence polarization, 1536-well format. Protein-arginine deiminase type-4 (Homo sapiens), Q9UM07. recombinant PAD4, RCA probe fluorescence polarization. inhibition, % at 6.36 µM. 0.41% of 330,000 active. AID 485272, 2010;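 active = percent inhibition above a cutoff equal to the mean of all tested compounds plus 3 SD, cut at about 15% in these data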;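 also: 0% = PAD4 with RCA probe and DMSO and 100% = probe without PAD4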
RBBP9 inh = human RBBP9 inhibitors, primary screen, biochemical, fluorescence polarization, FP-Rh probe, HTS; Serine hydrolase RBBP9 (Homo sapiens), O75884; recombinant RBBP9; inhibition, % at 7.94 µM; 0.2% of 220,000 active; AID 1515, 2009;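 active = inhibition above the campaign mean of all tested compounds plus 3 SD, cut at about 14% in these data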;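 also: plate controls were DMSO wells with RBBP9 for no effect and wells lacking RBBP9 protein for full effect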
Target sequence (O75884 whole entry, looked up): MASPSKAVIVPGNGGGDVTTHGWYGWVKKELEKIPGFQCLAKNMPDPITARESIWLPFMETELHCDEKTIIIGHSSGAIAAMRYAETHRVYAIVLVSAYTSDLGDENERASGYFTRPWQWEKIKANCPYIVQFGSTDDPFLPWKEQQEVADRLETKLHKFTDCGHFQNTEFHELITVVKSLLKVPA
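Material: RBBP9 protein. Amount: RBBP9 at 2.5 µM in dispensed solution, before mixing. Schedule: 30 min then 45 min, 25 °C. Medium: Tris buffer pH 8.0, NaCl, Pluronic. Measured by: fluorescence polarization. Measure: percent inhibition from mP, scaled between DMSO and no-protein wells. Replication: one well per compound.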
GSTO1 counter = inhibitors of recombinant GSTO1, primary screen, counter-screen for RBBP9 inhibitor project, biochemical, fluorescence polarization. activity-based probe fluorescence polarization. inhibition, % at 5.96 µM. AID 1974, 2009. 1.1% of 300,000 active;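 active = inhibition above the campaign mean inhibition plus 3 SD, cut at about 35% in these data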;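 also: 0% = GSTO1-1 with DMSO and 100% = wells lacking GSTO1-1 enzyme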
Target sequence (P78417 whole entry, looked up): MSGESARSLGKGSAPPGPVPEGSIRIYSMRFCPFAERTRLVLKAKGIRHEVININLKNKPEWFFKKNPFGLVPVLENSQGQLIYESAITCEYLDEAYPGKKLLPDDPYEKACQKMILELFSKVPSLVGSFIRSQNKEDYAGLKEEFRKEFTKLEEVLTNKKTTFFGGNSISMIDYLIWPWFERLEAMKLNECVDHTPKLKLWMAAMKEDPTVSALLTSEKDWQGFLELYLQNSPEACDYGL
PME-1 inh = PME-1 inhibitors via competitive probe labeling, primary screen, biochemical, fluorescence polarization, FP-Rh probe, HTS. Protein phosphatase methylesterase 1 (Homo sapiens), Q9Y570. recombinant PME-1. inhibition, % at 5.9 µM. 0.53% of 320,000 active. AID 2130, 2009;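 active = inhibition above the campaign mean of all compounds plus 3 SD, cut at about 26% in these data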;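 also: competitive labeling of PME-1 active site by serine hydrolase directed probe; 0% = PME-1 with DMSO and 100% = wells lacking PME-1 enzyme; inhibitors block probe labeling so polarization falls and inhibition rises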
Fam108B inh = mouse Fam108B serine hydrolase inhibitors, primary screen, counter-screen for RBBP9 inhibitor project, biochemical, fluorescence polarization. recombinant Fam108B, FP-Rh probe fluorescence polarization. inhibition, % at 9.51 µM. 0.33% of 300,000 active. AID 1947, 2009;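 active = inhibition above the screen mean inhibition plus 3 SD, computed separately per campaign, cut at about 18% in these data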;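 also: inhibitors lower polarization as less probe binds the enzyme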
Fam108b inh conf = mouse Fam108b serine hydrolase inhibitors, confirmation, counter-screen for RBBP9 inhibitor project, biochemical, fluorescence polarization, triplicate | inhibition, % at 9.51 µM | AID 1978, 2009 | 44% of 930 active | recombinant Fam108b, FP-Rh probe fluorescence polarization | shares compounds with Fam108B inh;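 active = inhibition above a limit from the primary screen, the mean over all compounds plus 3 SD, cut at about 19% in these data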;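 also: 0% = median of active Fam108b wells and 100% = catalytically dead S170A mutant; inhibitors free the probe so polarization falls as inhibition rises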
Fam108b ABPP HTS = inhibition of mouse Fam108b by HTS hits, late-stage follow-up, biochemical, gel-based ABPP, soluble recombinant form; inhibition, % at 20 µM; fluorophosphonate probe; 44% of 260 active; shares compounds with Fam108B inh; AID 588649, 2011; in the data active = inhibition above about 40%
Active calls of the source: *; . = no result shown; + = active, no number.

SMILES | PRMT1 FP inh | PAD4 inh | RBBP9 inh | GSTO1 counter | PME-1 inh | Fam108B inh | Fam108b inh conf | others
CN(C)c1ccc(/C=N/N2C(=S)SC(C)(C)C2N(O)C(=O)Nc2ccc([N+](=O)[O-])cc2)cc1 (centres undefined) | 1.1 | -2.9 | -14.6 | 0.2 | 5.0 | 33.3* | 99.5*
O=C(Nc1cc(Sc2nc3ccccc3s2)cc([N+](=O)[O-])c1)c1cccc(F)c1F | 0.2 | 3.3 | -2.8 | -18.4 | 11.0 | 19.1* | 25.4*
O=C(COC(=O)c1cc(S(=O)(=O)N2CCCCC2)ccc1N1CCOCC1)c1ccccc1 | -1.9 | -0.3 | . | 8.3 | 1.1 | 0.5 | .
COC(=O)[C@H](CCSC)NC(=O)Nc1ccc(C(C)C)cc1 | -0.6 | -1.1 | -1.2 | 0.9 | 3.0 | 2.5 | .
Nc1cc(C(=O)N2CCCC2)cc(C(=O)N2CCCC2)c1 | -1.9 | 0.8 | -0.3 | 5.7 | 3.7 | 4.4 | .
O=C(Nc1cc(Sc2ccccn2)cc([N+](=O)[O-])c1)c1ccc([N+](=O)[O-])cc1 | -2.1 | -2.0 | 1.4 | 9.2 | 4.3 | 19.1* | 5.5
COc1ccc2c(c1)-c1c(ssc1=S)C(C)(C)N2C(=O)CSC1=NCCS1 | 12.3 | 6.2 | -0.2 | -3.9 | 9.1 | 2.9 | .
CCSC1=NSC2=NC(=O)/C(=C\c3coc4ccccc4c3=O)C(=N)N12 | 7.4 | -20.0 | -6.0 | -43.6 | -2.5 | 43.5* | 46.7* | Fam108b ABPP HTS=0.0
O=C(Nc1ccc(N2CCCC2)c(S(=O)(=O)Nc2cccc(C(F)(F)F)c2)c1)c1cccs1 | 1.9 | -0.3 | -20.8 | -7.7 | 7.8 | 21.5* | 32.6* | Fam108b ABPP HTS=85.0*
COc1ccc(C(=O)CSc2ccc(-c3ccccc3)nn2)cc1 | 1.0 | 3.4 | -6.0 | -3.0 | -3.5 | -6.7 | .
CCN(CC)c1ccc(C=NNC(=O)c2cc(-c3ccc(C)c(C)c3)n[nH]2)c(O)c1 | -0.3 | . | . | . | . | . | .
Cc1cccc(C(=O)Oc2ccccc2/C=N/Nc2ccc([N+](=O)[O-])cc2)c1 | -2.8 | 4.9 | -2.6 | -0.5 | 21.2 | 24.8* | 0.7
CCN(CC)S(=O)(=O)c1cc(NC(=O)COC(=O)c2sc3ccccc3c2Cl)ccc1C | -3.2 | -5.3 | -5.5 | 0.3 | 7.7 | 42.6* | 58.6* | Fam108b ABPP HTS=90.0*
CC(Sc1nnc(NC2CCCCC2)s1)C(=O)Nc1ccc2c(c1)C(=O)c1ccccc1C2=O (centres undefined) | 0.2 | -5.9 | -6.9 | -67.6 | 31.9* | 27.4* | 4.8
Cc1nc2ccccc2c(=O)n1NC(=O)C1CC1C (centres undefined) | -0.6 | 0.7 | -0.1 | 8.4 | -0.5 | -3.0 | .
C/C(=N\NC(=O)c1ccccc1O)C1C(=O)c2ccccc2C1=O | 0.9 | 2.5 | -2.9 | -3.8 | 14.9 | 51.5* | 50.7*
Cc1cc[n+](-c2[nH]c(=O)sc2/C=N/N=C(\[O-])c2ccncc2)cc1C | 1.8 | -6.1 | . | 7.1 | -0.1 | -5.7 | .
O=c1[nH]c(=O)n(Cc2ccccc2)c2nc(-c3ccco3)cc(C(F)(F)F)c12 | 0.5 | -6.3 | -1.6 | -1.7 | 1.7 | -5.6 | .
Cc1cc(=O)oc2cc(OCc3ccccc3)ccc12 | -1.2 | 1.5 | . | -1.7 | 4.5 | -0.6 | .
O=C(O)Cc1ccc(NC(=O)COc2ccc3ccccc3c2)cc1 | 0.2 | 0.4 | . | 2.8 | 2.7 | -4.3 | .
CCN(CC)c1nc2c3c(nc4c(c3c1C#N)CC(=O)N4c1ccc(Cl)cc1)NC(C)=N2 | 7.5 | -7.9 | 3.4 | 30.2 | 27.0* | 23.6* | 18.2*
Cc1c(O)ccc(/C=N/Nc2nc(-c3cccnc3)nc3ccccc23)c1O | -0.6 | -2.1 | 4.6 | -114.2 | 39.8* | 38.6* | +
C/C(=N\Nc1ccc(C(=O)O)cc1)c1ccc2c(c1)Nc1ccccc1S2 | 3.0 | -0.1 | 6.2 | 25.5 | 27.9* | 30.3* | 27.3*
